Active and inactive are the calls of the source. No cut-off for these calls is given here.
Tests used:
HCT-116 = assay: (§1) Cytotoxicity against human HCT116 cells assessed as reduction in cell viability after 72 hrs by calcein AM staining based fluorescence assay; format: functional
Procedure, shortened: (§2)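 Cells were grown in DMEM with 10% FBS, penicillin and streptomycin at 37 °C in 5% CO2. Three doses were tested in triplicate for 72 h. Live cells were read by Calcein AM fluorescence at 485/538 nm.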

[1] = as §1; format: functional; details: HCT-116, 72 h; procedure, shortened: as §2
[2] = target: Vascular endothelial growth factor receptor (Homo sapiens) (UniProt P17948+P35916+P35968); assay: Inhibition of recombinant VEGFR (unknown origin) assessed as residual activity at 1 uM relative to control; format: protein assay
[3] = target: Tyrosine-protein kinase SYK (Homo sapiens) (UniProt P43405); assay: Inhibition of recombinant SYK (unknown origin) assessed as residual activity at 1 uM relative to control
G-361 = assay: Induction of apoptosis in human G361 cells assessed as caspase7 activation using Ac-DEVD-AMC as substrate at 5 times IC50 preincubated for 24 hrs followed by substrate addition measured after 3 hrs by fluorescence assay; format: functional, cell-based
K562 = assay: Cytotoxicity against human K562 cells assessed as reduction in cell viability after 72 hrs by calcein AM staining based fluorescence assay; format: functional; details: K562, 72 h
Procedure, shortened: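 Cells were grown in DMEM with 10% FBS, penicillin and streptomycin at 37 °C in 5% CO2. Three doses were tested in triplicate for 72 h.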

[4] = target: Tyrosine-protein kinase BTK (Homo sapiens) (UniProt Q06187); assay: Inhibition of recombinant BTK (unknown origin) assessed as residual activity at 1 uM relative to control
Sequence of Tyrosine-protein kinase BTK (Homo sapiens) (Q06187 whole entry): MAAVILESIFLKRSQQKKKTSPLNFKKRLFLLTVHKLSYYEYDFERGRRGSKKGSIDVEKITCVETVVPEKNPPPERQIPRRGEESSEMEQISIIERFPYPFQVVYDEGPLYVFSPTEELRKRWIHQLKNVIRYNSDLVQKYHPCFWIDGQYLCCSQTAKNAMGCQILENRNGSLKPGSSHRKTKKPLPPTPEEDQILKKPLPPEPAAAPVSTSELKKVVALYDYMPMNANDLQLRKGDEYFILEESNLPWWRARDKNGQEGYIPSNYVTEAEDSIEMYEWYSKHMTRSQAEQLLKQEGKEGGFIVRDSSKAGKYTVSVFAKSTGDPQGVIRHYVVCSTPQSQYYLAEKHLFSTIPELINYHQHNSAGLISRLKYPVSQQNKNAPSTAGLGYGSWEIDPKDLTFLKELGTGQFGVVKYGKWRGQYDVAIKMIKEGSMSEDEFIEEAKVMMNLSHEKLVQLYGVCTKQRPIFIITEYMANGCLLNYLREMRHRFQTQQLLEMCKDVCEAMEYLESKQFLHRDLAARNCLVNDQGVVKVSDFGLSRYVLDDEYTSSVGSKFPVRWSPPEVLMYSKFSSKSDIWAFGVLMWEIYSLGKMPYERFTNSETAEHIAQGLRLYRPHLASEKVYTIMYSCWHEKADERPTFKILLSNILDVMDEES

[5] = target: Interleukin-1 receptor-associated kinase 4 (Homo sapiens) (UniProt Q9NWZ3); assay: Inhibition of recombinant IRAK4 (unknown origin) assessed as residual activity at 1 uM relative to control
[6] = target: Serine/threonine-protein kinase D1 (Homo sapiens) (UniProt Q15139); assay: Inhibition of recombinant PKD1 (unknown origin) assessed as residual activity at 1 uM relative to control
[7] = target: Ribosomal protein S6 kinase alpha-1 (Homo sapiens) (UniProt Q15418); assay: Inhibition of recombinant RSK1 (unknown origin) assessed as residual activity at 1 uM relative to control
[8] = target: Receptor tyrosine-protein kinase erbB-4 (Homo sapiens) (UniProt Q15303); assay: Inhibition of recombinant HER4 (unknown origin) assessed as residual activity at 1 uM relative to control
Sequence of Receptor tyrosine-protein kinase erbB-4 (Homo sapiens) (Q15303 whole entry): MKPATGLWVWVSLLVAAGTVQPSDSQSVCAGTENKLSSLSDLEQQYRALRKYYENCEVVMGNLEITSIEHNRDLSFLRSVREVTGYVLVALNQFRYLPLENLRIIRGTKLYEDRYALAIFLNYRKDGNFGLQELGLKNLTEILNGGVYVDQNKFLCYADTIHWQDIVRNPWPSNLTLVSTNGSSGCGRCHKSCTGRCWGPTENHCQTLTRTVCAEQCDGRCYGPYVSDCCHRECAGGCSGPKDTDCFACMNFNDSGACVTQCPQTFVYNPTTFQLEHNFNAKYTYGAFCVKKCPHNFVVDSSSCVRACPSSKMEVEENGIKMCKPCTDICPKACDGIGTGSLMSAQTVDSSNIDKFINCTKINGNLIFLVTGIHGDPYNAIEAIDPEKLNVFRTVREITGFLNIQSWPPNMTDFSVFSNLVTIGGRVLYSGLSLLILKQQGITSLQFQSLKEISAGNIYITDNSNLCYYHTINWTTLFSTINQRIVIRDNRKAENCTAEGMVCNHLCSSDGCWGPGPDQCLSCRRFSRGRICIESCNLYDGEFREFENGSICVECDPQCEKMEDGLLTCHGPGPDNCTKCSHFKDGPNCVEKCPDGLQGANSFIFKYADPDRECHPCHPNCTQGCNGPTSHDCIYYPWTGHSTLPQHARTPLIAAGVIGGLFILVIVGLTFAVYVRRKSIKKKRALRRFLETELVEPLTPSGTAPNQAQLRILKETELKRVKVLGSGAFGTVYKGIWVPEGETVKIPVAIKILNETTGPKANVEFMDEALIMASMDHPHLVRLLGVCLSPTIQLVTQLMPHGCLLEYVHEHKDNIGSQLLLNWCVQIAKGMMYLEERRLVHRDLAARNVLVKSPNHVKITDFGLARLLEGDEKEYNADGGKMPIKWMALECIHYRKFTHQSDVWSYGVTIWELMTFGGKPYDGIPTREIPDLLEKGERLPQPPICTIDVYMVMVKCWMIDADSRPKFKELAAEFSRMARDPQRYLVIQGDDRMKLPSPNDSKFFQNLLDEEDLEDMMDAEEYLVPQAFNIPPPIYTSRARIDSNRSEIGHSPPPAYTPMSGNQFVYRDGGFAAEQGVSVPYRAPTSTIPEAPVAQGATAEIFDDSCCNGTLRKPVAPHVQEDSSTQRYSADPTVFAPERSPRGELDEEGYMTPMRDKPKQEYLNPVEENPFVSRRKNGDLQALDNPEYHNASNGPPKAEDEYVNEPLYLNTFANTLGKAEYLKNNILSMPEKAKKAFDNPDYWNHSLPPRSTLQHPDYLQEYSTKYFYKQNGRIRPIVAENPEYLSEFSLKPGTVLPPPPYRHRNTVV

MCF7 = assay: Cell cycle arrest in BrdU pulse-labelled human MCF7 cells assessed as accumulation at late S phase at 8 to 250 nM after 24 hrs by propidium iodide staining based flow cytometry; format: functional
[9] = target: Serine/threonine-protein kinase TBK1 (Homo sapiens) (UniProt Q9UHD2); assay: Inhibition of recombinant TBK1 (unknown origin) assessed as residual activity at 1 uM relative to control
Sequence of Serine/threonine-protein kinase TBK1 (Homo sapiens) (Q9UHD2 whole entry): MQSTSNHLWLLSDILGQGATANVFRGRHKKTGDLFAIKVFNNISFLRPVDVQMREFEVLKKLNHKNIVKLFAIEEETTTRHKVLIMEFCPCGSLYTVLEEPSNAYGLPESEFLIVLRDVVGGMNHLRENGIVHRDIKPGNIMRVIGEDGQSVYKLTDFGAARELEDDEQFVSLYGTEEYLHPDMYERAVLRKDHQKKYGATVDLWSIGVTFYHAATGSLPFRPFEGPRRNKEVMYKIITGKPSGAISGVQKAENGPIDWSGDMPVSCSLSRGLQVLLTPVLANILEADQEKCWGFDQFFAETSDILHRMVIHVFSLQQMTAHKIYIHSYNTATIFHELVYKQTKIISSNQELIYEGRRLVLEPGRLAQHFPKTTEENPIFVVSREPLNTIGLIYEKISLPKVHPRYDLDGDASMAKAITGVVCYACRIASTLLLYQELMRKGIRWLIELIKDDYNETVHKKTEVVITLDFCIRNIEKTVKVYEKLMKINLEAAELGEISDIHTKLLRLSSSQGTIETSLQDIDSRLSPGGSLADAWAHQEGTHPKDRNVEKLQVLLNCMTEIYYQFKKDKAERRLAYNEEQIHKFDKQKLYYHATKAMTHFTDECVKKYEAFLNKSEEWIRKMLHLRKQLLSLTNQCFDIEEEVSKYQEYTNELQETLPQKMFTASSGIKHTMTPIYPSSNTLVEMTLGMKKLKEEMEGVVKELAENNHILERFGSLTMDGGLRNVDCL

[10] = target: Casein kinase II (Homo sapiens) (UniProt P67870+P68400+P19784); assay: Inhibition of recombinant CK2 (unknown origin) assessed as residual activity at 1 uM relative to control; format: protein-complex assay
[11] = target: Rho-associated protein kinase 2 (Homo sapiens) (UniProt O75116); assay: Inhibition of recombinant ROCK2 (unknown origin) assessed as residual activity at 1 uM relative to control
[12] = target: Serine/threonine-protein kinase Nek6 (Homo sapiens) (UniProt Q9HC98); assay: Inhibition of recombinant NEK6 (unknown origin) assessed as residual activity at 1 uM relative to control
[13] = target: Serine/threonine-protein kinase 3 (Homo sapiens) (UniProt Q13188); assay: Inhibition of recombinant MST2 (unknown origin) assessed as residual activity at 1 uM relative to control
[14] = target: Cyclin-dependent kinase 2/cyclin E1 (Homo sapiens, UniProt P24941); assay: Inhibition of CDK2/Cyclin E (unknown origin) expressed in sf9 cells using histone H1 as substrate in presence of [gamma33P]-ATP; format: cell-based
[15] = target: Serine/threonine-protein kinase PAK 4 (Homo sapiens) (UniProt O96013); assay: Inhibition of recombinant PAK4 (unknown origin) assessed as residual activity at 1 uM relative to control
[16] = target: Serine/threonine-protein kinase STK11 (Homo sapiens) (UniProt Q15831); assay: Inhibition of recombinant LKB1 (unknown origin) assessed as residual activity at 1 uM relative to control
[17] = target: SRSF protein kinase 1 (Homo sapiens) (UniProt Q96SB4); assay: Inhibition of recombinant SRPK1 (unknown origin) assessed as residual activity at 1 uM relative to control
[18] = target: Calcium/calmodulin-dependent protein kinase kinase 2 (Homo sapiens) (UniProt Q96RR4); assay: Inhibition of recombinant CAMKKB (unknown origin) assessed as residual activity at 1 uM relative to control
Sequence of Calcium/calmodulin-dependent protein kinase kinase 2 (Homo sapiens) (Q96RR4 2-588 limits assumed): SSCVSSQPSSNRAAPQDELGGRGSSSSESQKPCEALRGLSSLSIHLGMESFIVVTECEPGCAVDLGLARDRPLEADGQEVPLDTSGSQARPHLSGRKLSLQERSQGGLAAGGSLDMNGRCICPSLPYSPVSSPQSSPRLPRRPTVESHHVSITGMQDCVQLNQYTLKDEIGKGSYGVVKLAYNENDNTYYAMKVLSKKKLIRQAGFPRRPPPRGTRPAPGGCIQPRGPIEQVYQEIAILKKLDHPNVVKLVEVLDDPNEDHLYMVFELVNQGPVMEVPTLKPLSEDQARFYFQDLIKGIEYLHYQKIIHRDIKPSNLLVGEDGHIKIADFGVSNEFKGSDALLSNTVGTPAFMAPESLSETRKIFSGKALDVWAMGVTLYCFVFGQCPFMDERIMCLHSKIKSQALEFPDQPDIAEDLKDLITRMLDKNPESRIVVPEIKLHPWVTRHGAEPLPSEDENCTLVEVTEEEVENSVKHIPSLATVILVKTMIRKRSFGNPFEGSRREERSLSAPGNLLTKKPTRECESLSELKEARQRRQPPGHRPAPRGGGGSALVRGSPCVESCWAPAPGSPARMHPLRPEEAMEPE

[19] = target: Serine/threonine-protein kinase Chk2 (Homo sapiens) (UniProt O96017); assay: Inhibition of recombinant CHK2 (unknown origin) assessed as residual activity at 1 uM relative to control
Sequence of Serine/threonine-protein kinase Chk2 (Homo sapiens) (O96017 whole entry): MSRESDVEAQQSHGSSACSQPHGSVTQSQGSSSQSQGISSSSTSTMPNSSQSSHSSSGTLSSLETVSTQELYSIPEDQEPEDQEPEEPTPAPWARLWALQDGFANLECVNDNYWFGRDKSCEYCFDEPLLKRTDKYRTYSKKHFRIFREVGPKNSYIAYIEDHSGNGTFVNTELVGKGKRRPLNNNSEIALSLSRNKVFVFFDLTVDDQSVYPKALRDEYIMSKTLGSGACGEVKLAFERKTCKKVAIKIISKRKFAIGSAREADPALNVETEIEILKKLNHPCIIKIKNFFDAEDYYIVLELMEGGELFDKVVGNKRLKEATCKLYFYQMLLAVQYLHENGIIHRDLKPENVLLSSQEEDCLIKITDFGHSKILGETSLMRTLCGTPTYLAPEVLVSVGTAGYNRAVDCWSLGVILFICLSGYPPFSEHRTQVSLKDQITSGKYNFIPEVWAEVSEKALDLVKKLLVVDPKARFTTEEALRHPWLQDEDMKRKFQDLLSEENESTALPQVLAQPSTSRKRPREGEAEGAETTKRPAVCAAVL

[20] = Cell cycle arrest in BrdU pulse-labelled human HCT116 cells assessed as accumulation at subG1 phase at 125 to 500 nM after 24 hrs by propidium iodide staining based flow cytometry; format: functional; details: HCT-116
[21] = target: Proto-oncogene tyrosine-protein kinase Src (Homo sapiens) (UniProt P12931); assay: Inhibition of recombinant SRC (unknown origin) assessed as residual activity at 1 uM relative to control
[22] = target: Calcium/calmodulin-dependent protein kinase type 1 (Homo sapiens) (UniProt Q14012); assay: Inhibition of recombinant CAMK1 (unknown origin) assessed as residual activity at 1 uM relative to control
[23] = target: Ribosomal protein S6 kinase alpha-5 (Homo sapiens) (UniProt O75582); assay: Inhibition of recombinant MSK1 (unknown origin) assessed as residual activity at 1 uM relative to control
Sequence of Ribosomal protein S6 kinase alpha-5 (Homo sapiens) (O75582 whole entry, looked up): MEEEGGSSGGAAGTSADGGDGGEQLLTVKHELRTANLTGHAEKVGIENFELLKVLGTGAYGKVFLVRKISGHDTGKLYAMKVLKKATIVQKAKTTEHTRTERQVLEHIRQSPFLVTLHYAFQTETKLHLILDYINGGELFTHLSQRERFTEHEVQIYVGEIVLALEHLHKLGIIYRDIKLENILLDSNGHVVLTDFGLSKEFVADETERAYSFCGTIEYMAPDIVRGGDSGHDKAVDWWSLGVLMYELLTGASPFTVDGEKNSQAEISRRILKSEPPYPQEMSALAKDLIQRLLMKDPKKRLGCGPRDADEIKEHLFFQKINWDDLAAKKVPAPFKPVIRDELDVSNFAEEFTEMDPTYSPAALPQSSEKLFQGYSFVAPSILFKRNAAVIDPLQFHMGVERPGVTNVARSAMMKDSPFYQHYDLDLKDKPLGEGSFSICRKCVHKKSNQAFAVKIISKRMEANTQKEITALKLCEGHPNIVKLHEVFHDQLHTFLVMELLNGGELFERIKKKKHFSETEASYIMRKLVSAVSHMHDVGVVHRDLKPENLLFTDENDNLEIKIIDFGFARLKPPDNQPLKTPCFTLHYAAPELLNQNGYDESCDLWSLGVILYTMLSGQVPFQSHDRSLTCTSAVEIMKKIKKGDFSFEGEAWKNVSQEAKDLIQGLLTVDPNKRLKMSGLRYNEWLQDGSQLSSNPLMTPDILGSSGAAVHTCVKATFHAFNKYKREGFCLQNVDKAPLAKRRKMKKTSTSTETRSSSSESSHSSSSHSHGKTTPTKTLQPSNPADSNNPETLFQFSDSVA

[24] = target: Cyclin-dependent kinase 2 (Homo sapiens) (UniProt P24941); assay: Inhibition of CDK2 in human G361 cells assessed as reduction in phosphorylation of RNA polymerase 2 at C-terminus at 1 uM incubated for 0.5 to 24 hrs by immunoblotting analysis; format: cell-based; details: G-361
Procedure, shortened: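 Treated G361 cells were lysed in Laemmli buffer, run on SDS-PAGE and blotted to nitrocellulose. Blots were probed overnight with antibodies to RNA polymerase II phosphorylated at S5 and S2, and to total RNA polymerase II (ARNA-3). Peroxidase secondaries were then applied and signal was detected by ECL with a CCD camera.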

[25] = target: Aurora kinase B (Homo sapiens) (UniProt Q96GD4); assay: Inhibition of recombinant Aurora B (unknown origin) assessed as residual activity at 1 uM relative to control
Sequence of Aurora kinase B (Homo sapiens) (Q96GD4 whole entry): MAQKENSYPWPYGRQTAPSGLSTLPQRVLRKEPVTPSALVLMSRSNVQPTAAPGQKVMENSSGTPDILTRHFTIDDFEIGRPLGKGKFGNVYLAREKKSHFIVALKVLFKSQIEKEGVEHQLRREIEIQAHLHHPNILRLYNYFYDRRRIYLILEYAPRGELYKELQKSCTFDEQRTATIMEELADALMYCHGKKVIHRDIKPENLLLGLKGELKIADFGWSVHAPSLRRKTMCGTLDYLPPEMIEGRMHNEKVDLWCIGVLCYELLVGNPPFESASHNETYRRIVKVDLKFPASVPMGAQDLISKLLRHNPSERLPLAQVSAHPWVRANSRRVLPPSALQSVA

[26] = target: Tyrosine-protein kinase JAK2 (Homo sapiens) (UniProt O60674); assay: Inhibition of recombinant JAK2 (unknown origin) assessed as residual activity at 1 uM relative to control
[27] = target: Mitogen-activated protein kinase 8 (Homo sapiens) (UniProt P45983); assay: Inhibition of recombinant JNK1 (unknown origin) assessed as residual activity at 1 uM relative to control
[28] = target: Protein kinase C alpha type (Homo sapiens) (UniProt P17252); assay: Inhibition of recombinant PKCalpha (unknown origin) assessed as residual activity at 1 uM relative to control

Activity [2]: > 100%
Activity [3]: > 100%
Activity [4]: > 100%
Activity [5]: > 100%
Activity [6]: > 100%
Activity [7]: 77%
Activity [8]: > 100%
Activity [9]: 92%
Activity [10]: 89%
Activity [11]: > 100%
Activity [12]: 85%
Activity [13]: > 100%
IC50 [14]: 21 nM
Activity [15]: 69%
Activity [16]: 82%
Activity [17]: 95%
Activity [18]: 49%
Activity [19]: 79%
Activity [21]: 88%
Activity [22]: 77%
Activity [23]: 97%
inhibition [24]: Active
Activity [25]: 89%
Activity [26]: > 100%
Activity [27]: 93%
Activity [28]: > 100%
SMILES: CC(O)CNc1nc(NCc2ccc(-c3ccccn3)cc2)c2[nH]nc(C(C)C)c2n1 (configuration not stated)
Activity (HCT-116): Dose-dependent effect
IC50 [1]: 87 nM
Activity (G-361): Active
IC50 (K562): 57 nM
Activity (MCF7): Active
Activity [20]: Active

Reference: ChEMBL document CHEMBL3774312, “5-Substituted 3-isopropyl-7-[4-(2-pyridyl)benzyl]amino-1(2)H-pyrazolo[4,3-d]pyrimidines with anti-proliferative activity as potent and selective inhibitors of cyclin-dependent kinases” (Eur J Med Chem, 2016)
